Data published in ChEMBL document CHEMBL4184294, “A small group of sulfated benzofurans induces steady-state submaximal inhibition of thrombin” (Bioorg Med Chem Lett, 2018).
The source made the active and inactive calls. The calls are words filed in the database; no cut-off is given here.

What was measured:
Prothrombin [1] = biological target: T1, Prothrombin (Homo sapiens, UniProt P00734); assay: Partial allosteric inhibition of human thrombin at 500 uM using spectrozyme TH as substrate pretreated for 10 mins followed by substrate addition by spectrophotometric method relative to control
Prothrombin [2] = biological target: T1, Prothrombin; assay: Partial allosteric inhibition of human thrombin using spectrozyme TH as substrate pretreated for 10 mins followed by substrate addition by spectrophotometric method
Summary of the method: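 Chromogenic substrate hydrolysis by thrombin read spectrophotometrically in 20 mM Tris-HCl pH 7.4 with […], 100 mM NaCl and 0.1% PEG 8000 at 25 °C. Sigmoidal fits gave IC50 and efficacy (ΔY). Errors ±1 S.E.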

Prothrombin [3] = biological target: T1, Prothrombin; assay: Partial allosteric inhibition of human thrombin at 300 uM using spectrozyme TH as substrate pretreated for 10 mins followed by substrate addition by spectrophotometric method relative to control
[4] = system: CCOC(=O)c1c(C)oc2cc(OCCc3ccccc3)c(OCc3oc4cc(OC)c(OS(=O)(=O)O)cc4c3C(=O)OCC)cc12; assay: Non competitive inhibition of human thrombin assessed as substrate Vmax at 10 uM using varying levels of spectrozyme TH as substrate measured after 10 mins by Michaelis-Menten plot analysis (reference value: 51.0 +/- 2.8 mAU/min)
[5] = system: CCOC(=O)c1c(C)oc2cc(OCCc3ccccc3)c(OCc3oc4cc(OC)c(OS(=O)(=O)O)cc4c3C(=O)OCC)cc12; assay: Non competitive inhibition of human thrombin assessed as substrate Vmax at 1 uM using varying levels of spectrozyme TH as substrate measured after 10 mins by Michaelis-Menten plot analysis (reference value: 51.0 +/- 2.8 mAU/min)
[6] = system: CCOC(=O)c1c(C)oc2cc(OCc3ccccc3)c(OCc3oc4cc(OCC5CCCCC5)c(OS(=O)(=O)O)cc4c3C(=O)OCC)cc12; assay: Mixed-type inhibition of human thrombin assessed as substrate Km at 40 uM using varying levels of spectrozyme TH as substrate measured after 10 mins by Michaelis-Menten plot analysis (reference value: 8.6 +/- 2.8 uM)
[7] = system: CCOC(=O)c1c(C)oc2cc(OCc3ccccc3)c(OCc3oc4cc(OCC5CCCCC5)c(OS(=O)(=O)O)cc4c3C(=O)OCC)cc12; assay: Mixed-type inhibition of human thrombin assessed as substrate Vmax at 2 uM using varying levels of spectrozyme TH as substrate measured after 10 mins by Michaelis-Menten plot analysis (reference value: 48.2 +/- 2.8 mAU/min)
[8] = system: CCOC(=O)c1c(C)oc2cc(OCc3ccccc3)c(OCc3oc4cc(OCC5CCCCC5)c(OS(=O)(=O)O)cc4c3C(=O)OCC)cc12; assay: Mixed-type inhibition of human thrombin assessed as substrate Km at 10 uM using varying levels of spectrozyme TH as substrate measured after 10 mins by Michaelis-Menten plot analysis (reference value: 8.6 +/- 2.8 uM)
[9] = system: CCOC(=O)c1c(C)oc2cc(OCc3ccccc3)c(OCc3oc4cc(OCC5CCCCC5)c(OS(=O)(=O)O)cc4c3C(=O)OCC)cc12; assay: Mixed-type inhibition of human thrombin assessed as substrate Vmax at 10 uM using varying levels of spectrozyme TH as substrate measured after 10 mins by Michaelis-Menten plot analysis (reference value: 48.2 +/- 2.8 mAU/min)
[10] = system: CCOC(=O)c1c(C)oc2cc(OCCc3ccccc3)c(OCc3oc4cc(OC)c(OS(=O)(=O)O)cc4c3C(=O)OCC)cc12; assay: Non competitive inhibition of human thrombin assessed as substrate Km at 1 uM using varying levels of spectrozyme TH as substrate measured after 10 mins by Michaelis-Menten plot analysis (reference value: 9.3 +/- 2.8 uM)
[11] = system: CCOC(=O)c1c(C)oc2cc(OCc3ccccc3)c(OCc3oc4cc(OCC5CCCCC5)c(OS(=O)(=O)O)cc4c3C(=O)OCC)cc12; assay: Mixed-type inhibition of human thrombin assessed as substrate Km at 1 uM using varying levels of spectrozyme TH as substrate measured after 10 mins by Michaelis-Menten plot analysis (reference value: 8.6 +/- 2.8 uM)
[12] = system: CCOC(=O)c1c(C)oc2cc(OCCc3ccccc3)c(OCc3oc4cc(OC)c(OS(=O)(=O)O)cc4c3C(=O)OCC)cc12; assay: Non competitive inhibition of human thrombin assessed as substrate Km at 40 uM using varying levels of spectrozyme TH as substrate measured after 10 mins by Michaelis-Menten plot analysis (reference value: 9.3 +/- 2.8 uM)
[13] = system: CCOC(=O)c1c(C)oc2cc(OCCc3ccccc3)c(OCc3oc4cc(OC)c(OS(=O)(=O)O)cc4c3C(=O)OCC)cc12; assay: Non competitive inhibition of human thrombin assessed as substrate Vmax at 40 uM using varying levels of spectrozyme TH as substrate measured after 10 mins by Michaelis-Menten plot analysis (reference value: 51.0 +/- 2.8 mAU/min)
[14] = system: CCOC(=O)c1c(C)oc2cc(OCCc3ccccc3)c(OCc3oc4cc(OC)c(OS(=O)(=O)O)cc4c3C(=O)OCC)cc12; assay: Non competitive inhibition of human thrombin assessed as substrate Km at 2 uM using varying levels of spectrozyme TH as substrate measured after 10 mins by Michaelis-Menten plot analysis (reference value: 9.3 +/- 2.8 uM)
[15] = system: CCOC(=O)c1c(C)oc2cc(OCc3ccccc3)c(OCc3oc4cc(OCC5CCCCC5)c(OS(=O)(=O)O)cc4c3C(=O)OCC)cc12; assay: Mixed-type inhibition of human thrombin assessed as substrate Km at 2 uM using varying levels of spectrozyme TH as substrate measured after 10 mins by Michaelis-Menten plot analysis (reference value: 8.6 +/- 2.8 uM)
[16] = system: CCOC(=O)c1c(C)oc2cc(OCc3ccccc3)c(OCc3oc4cc(OCC5CCCCC5)c(OS(=O)(=O)O)cc4c3C(=O)OCC)cc12; assay: Mixed-type inhibition of human thrombin assessed as substrate Vmax at 40 uM using varying levels of spectrozyme TH as substrate measured after 10 mins by Michaelis-Menten plot analysis (reference value: 48.2 +/- 2.8 mAU/min)
[17] = system: CCOC(=O)c1c(C)oc2cc(OCCc3ccccc3)c(OCc3oc4cc(OC)c(OS(=O)(=O)O)cc4c3C(=O)OCC)cc12; assay: Non competitive inhibition of human thrombin assessed as substrate Km at 10 uM using varying levels of spectrozyme TH as substrate measured after 10 mins by Michaelis-Menten plot analysis (reference value: 9.3 +/- 2.8 uM)
[18] = system: CCOC(=O)c1c(C)oc2cc(OCc3ccccc3)c(OCc3oc4cc(OCC5CCCCC5)c(OS(=O)(=O)O)cc4c3C(=O)OCC)cc12; assay: Mixed-type inhibition of human thrombin assessed as substrate Vmax at 1 uM using varying levels of spectrozyme TH as substrate measured after 10 mins by Michaelis-Menten plot analysis (reference value: 48.2 +/- 2.8 mAU/min)

Row | inhibition (Prothrombin [1]) [%] | IC50 (Prothrombin [2]) [µM] | inhibition (Prothrombin [3]) | Efficacy (Prothrombin [2]) [%] | Compound | other results
1 | > 50 | > 500 | – | – | CCOC(=O)c1c(C)oc2cc(OCc3ccc(OC(C)C)cc3)c(OS(=O)(=O)O)cc12 | –
2 | – | 14 | > 50% | 74 | CCOC(=O)c1c(C)oc2cc(OCc3ccccc3)c(OCc3oc4cc(OC)c(OS(=O)(=O)O)cc4c3C(=O)OCCOS(=O)(=O)O)cc12 | –
3 | – | 3.3 | > 50% | 61 | CCOC(=O)c1c(C)oc2cc(OCc3ccc(OCOC)cc3)c(OCc3oc4cc(OC)c(OS(=O)(=O)O)cc4c3C(=O)OCC)cc12 | –
4 | > 50 | 168 | – | 95 | COc1cc2oc(C)c(C(=O)OCc3ccccc3)c2cc1OS(=O)(=O)O | –
5 | > 50 | 134 | – | 72 | CCOC(=O)c1c(C)oc2cc(OCc3ccccc3)c(OS(=O)(=O)O)cc12 | –
6 | – | 2.6 | > 50% | 57 | CCOC(=O)c1c(C)oc2cc(OCc3cccc(OC(C)C)c3)c(OCc3oc4cc(OC)c(OS(=O)(=O)O)cc4c3C(=O)OCC)cc12 | –
7 | – | 4.9 | > 50% | 68 | CCCOC(=O)c1c(COc2cc3c(C(=O)OCc4ccccc4)c(C)oc3cc2OC)oc2cc(OC)c(OS(=O)(=O)O)cc12 | –
8 | > 50 | 229 | – | 75.9 | CCOC(=O)c1c(C)oc2cc(OCc3cccc(OCOC)c3)c(OS(=O)(=O)O)cc12 | –
9 | – | 2 | > 50% | 57 | CCOC(=O)c1c(C)oc2cc(OCc3ccccc3)c(OCc3oc4cc(OC)c(OS(=O)(=O)O)cc4c3C(=O)OCC)cc12 | –
10 | – | > 300 | inactive | – | CCOC(=O)c1c(C)oc2cc(OS(=O)(=O)O)c(OCc3oc4cc(OC)c(OS(=O)(=O)O)cc4c3C(=O)OCC)cc12 | –
11 | – | 4 | > 50% | 59 | CCOC(=O)c1c(C)oc2cc(OCc3cccc(OCOC)c3)c(OCc3oc4cc(OC)c(OS(=O)(=O)O)cc4c3C(=O)OCC)cc12 | –
12 | – | 2.6 | > 50% | 63 | CCOC(=O)c1c(C)oc2cc(OCC3CCCCC3)c(OCc3oc4cc(OC)c(OS(=O)(=O)O)cc4c3C(=O)OCC)cc12 | –
13 | > 50 | > 500 | – | – | COc1cc2oc(C)c(C(=O)OCCOS(=O)(=O)O)c2cc1OS(=O)(=O)O | –
14 | – | 3.2 | > 50% | 58 | CCOC(=O)c1c(COc2cc3c(C(=O)OCCc4ccccc4)c(C)oc3cc2OC)oc2cc(OC)c(OS(=O)(=O)O)cc12 | –
15 | – | – | – | – | Prothrombin (Homo sapiens) (from UniProt P00734) | Vmax [4]: 30.9 mAU/min; Vmax [5]: 44.1 mAU/min; Km [6]: 61 µM; Vmax [7]: 38.7 mAU/min; Km [8]: 29.7 µM; Vmax [9]: 32.5 mAU/min; Km [10]: 8.3 µM; Km [11]: 8.8 µM; Km [12]: 6.8 µM; Vmax [13]: 23.7 mAU/min; Km [14]: 9.2 µM; Km [15]: 10.7 µM; Vmax [16]: 26.5 mAU/min; Km [17]: 7.4 µM; Vmax [18]: 43.8 mAU/min
16 | > 50 | > 500 | – | – | CCOC(=O)c1c(C)oc2cc(OCc3cccc(OS(=O)(=O)O)c3)c(OS(=O)(=O)O)cc12 | –
17 | > 50 | > 500 | – | – | COC(=O)c1c(C)oc2cc(OCc3cccc(OS(=O)(=O)O)c3)c(OCc3cccc(S(=O)(=O)O)c3)cc12 | –
18 | – | > 300 | inactive | – | CCOC(=O)c1c(C)oc2cc(Oc3cccc(OS(=O)(=O)O)c3)c(OCc3oc4cc(OC)c(OS(=O)(=O)O)cc4c3C(=O)OCC)cc12 | –
19 | – | 2.6 | > 50% | 66 | CCOC(=O)c1c(COc2cc3c(C(=O)OCc4ccc(OCOC)cc4)c(C)oc3cc2OC)oc2cc(OC)c(OS(=O)(=O)O)cc12 | –
20 | – | 2.3 | > 50% | 74 | CCOC(=O)c1c(C)oc2cc(OCc3ccc(OC(C)C)cc3)c(OCc3oc4cc(OC)c(OS(=O)(=O)O)cc4c3C(=O)OCC)cc12 | –
21 | > 50 | > 500 | – | – | Cc1oc2cc(OCc3ccccc3)c(OS(=O)(=O)O)cc2c1C(=O)O | –
22 | – | 3.8 | > 50% | 77 | CCOC(=O)c1c(C)oc2cc(OC)c(OCc3oc4cc(OCC5CCCCC5)c(OS(=O)(=O)O)cc4c3C(=O)OCC)cc12 | –
23 | > 50 | > 500 | – | – | CCOC(=O)c1c(C)oc2cc(OCc3cccc(OC(C)C)c3)c(OS(=O)(=O)O)cc12 | –
24 | > 50 | > 500 | – | – | CCOC(=O)c1c(C)oc2cc(OCc3ccccc3)c(OCc3cccc(S(=O)(=O)O)c3)cc12 | –
25 | > 50 | 134 | – | 101 | CCOC(=O)c1c(C)oc2cc(OC)c(OCc3cccc(S(=O)(=O)O)c3)cc12 | –
26 | – | 8.7 | > 50% | 93 | CCOC(=O)c1c(C)oc2cc(OCC3CCCCC3)c(OCc3oc4cc(OCC5CCCCC5)c(OS(=O)(=O)O)cc4c3C(=O)OCC)cc12 | –
27 | > 50 | > 500 | – | – | CCOC(=O)c1c(C)oc2cc(OCC3CCCCC3)c(OS(=O)(=O)O)cc12 | –
